Experimental data: ChEMBL document CHEMBL3763043, “Synthesis and biological evaluation of new fluorinated and chlorinated indenoisoquinoline topoisomerase I poisons” (Bioorg Med Chem, 2016)

tested on: not listed separately; assay: Cytotoxicity against human OVCAR3 cells by MTT assay; type: functional; settings: OVCAR-3
How it was run: (§1)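 NCI-60 screen: a single-dose 10 μM pre-test, then a five-concentration assay for promoted compounds. GI₅₀ is the concentration giving 50% growth inhibition versus control, taken from concentration-response curves. GI₅₀ values below the lowest concentration were recorded as 10 nM, and values above the range at the top concentration.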

Structure (SMILES)	GI50 [nM]
O=C1c2cc3c(cc2-c2c1c1ccc(Cl)cc1c(=O)n2C[C@H](O)CO)OCO3	62
O=C1c2cc3c(cc2-c2c1c1cc(F)c(F)cc1c(=O)n2CCCn1ccnc1)OCO3	115
O=C1c2cc3c(cc2-c2c1c1cc(Cl)c(Cl)cc1c(=O)n2C[C@H](O)CO)OCO3	16
O=C1c2cc3c(cc2-c2c1c1cc(F)c(F)cc1c(=O)n2C[C@H](O)CO)OCO3	224
O=C1c2cc3c(cc2-c2c1c1ccc(F)cc1c(=O)n2CCCn1ccnc1)OCO3	19
O=C1c2cc3c(cc2-c2c1c1ccc(F)cc1c(=O)n2C[C@H](O)[C@@H](O)[C@H](O)CO)OCO3	100
O=C1c2cc3c(cc2-c2c1c1ccc(F)cc1c(=O)n2CCCNCCO)OCO3	76

target: Tyrosyl-DNA phosphodiesterase 1 (Homo sapiens, UniProt Q9NUW8); assay: Inhibition of recombinant TDP1 (unknown origin) using 5'-[32P]-labeled single-stranded DNA oligonucleotide containing 3'-phosphotyrosine (N14Y) as substrate for 15 mins by PAGE assay; settings: not given
Sequence (Q9NUW8 whole entry): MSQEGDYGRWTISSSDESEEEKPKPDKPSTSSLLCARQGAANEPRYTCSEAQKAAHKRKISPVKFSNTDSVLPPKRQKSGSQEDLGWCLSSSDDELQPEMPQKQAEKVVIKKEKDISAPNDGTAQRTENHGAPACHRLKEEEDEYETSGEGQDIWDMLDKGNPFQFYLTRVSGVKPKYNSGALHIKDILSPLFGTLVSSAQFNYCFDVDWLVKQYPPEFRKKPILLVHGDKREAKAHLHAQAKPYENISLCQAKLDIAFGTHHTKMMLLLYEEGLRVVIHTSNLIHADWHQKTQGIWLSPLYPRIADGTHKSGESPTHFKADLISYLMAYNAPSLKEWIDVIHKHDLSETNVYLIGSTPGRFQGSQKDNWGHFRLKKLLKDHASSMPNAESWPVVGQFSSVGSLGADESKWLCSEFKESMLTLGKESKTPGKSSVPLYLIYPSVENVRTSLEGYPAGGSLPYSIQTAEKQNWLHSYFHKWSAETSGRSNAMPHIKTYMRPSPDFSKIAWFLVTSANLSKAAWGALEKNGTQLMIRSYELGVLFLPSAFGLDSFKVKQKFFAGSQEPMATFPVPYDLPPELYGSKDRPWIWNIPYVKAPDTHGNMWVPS

Structure (SMILES)	IC50 [nM]
O=C1c2cc3c(cc2-c2c1c1ccc(F)cc1c(=O)n2CCCNCCO)OCO3	6200

target: T1, DNA topoisomerase 1 (Homo sapiens) (UniProt P11387); assay: Activity at recombinant Top1 (unknown origin) using 3'-[32P]-labeled double-stranded DNA (117 bp) as substrate assessed as induction of DNA cleavage at 0.1 to 100 uM incubated for 20 mins by electrophoretic assay relative to 1 uM camptothecin; settings: not given
T1 sequence (whole entry): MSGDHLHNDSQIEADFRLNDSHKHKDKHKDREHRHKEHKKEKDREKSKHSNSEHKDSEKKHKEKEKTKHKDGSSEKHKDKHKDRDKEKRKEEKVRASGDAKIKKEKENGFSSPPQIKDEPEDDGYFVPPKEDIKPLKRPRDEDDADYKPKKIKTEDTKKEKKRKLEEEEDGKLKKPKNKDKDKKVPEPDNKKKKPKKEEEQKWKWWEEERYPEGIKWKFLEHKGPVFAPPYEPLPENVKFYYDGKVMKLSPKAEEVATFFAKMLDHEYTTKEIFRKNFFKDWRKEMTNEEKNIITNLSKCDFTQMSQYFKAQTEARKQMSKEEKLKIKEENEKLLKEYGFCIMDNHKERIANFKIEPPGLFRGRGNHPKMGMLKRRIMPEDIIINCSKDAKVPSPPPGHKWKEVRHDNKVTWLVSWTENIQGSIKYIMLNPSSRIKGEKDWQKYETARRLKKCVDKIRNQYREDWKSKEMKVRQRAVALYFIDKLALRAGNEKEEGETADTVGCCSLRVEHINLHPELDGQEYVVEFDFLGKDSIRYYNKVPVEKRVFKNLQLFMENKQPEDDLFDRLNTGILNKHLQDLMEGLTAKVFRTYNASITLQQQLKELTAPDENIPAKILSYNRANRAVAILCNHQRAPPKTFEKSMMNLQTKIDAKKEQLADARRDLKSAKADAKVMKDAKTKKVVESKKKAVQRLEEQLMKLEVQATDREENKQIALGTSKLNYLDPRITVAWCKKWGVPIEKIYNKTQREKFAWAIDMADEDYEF

Structure (SMILES)	Activity [%]
O=C1c2cc3c(cc2-c2c1c1ccc(Cl)cc1c(=O)n2C[C@H](O)CO)OCO3	50
O=C1c2cc3c(cc2-c2c1c1cc(F)c(F)cc1c(=O)n2CCCn1ccnc1)OCO3	20
O=C1c2cc3c(cc2-c2c1c1cc(Cl)c(Cl)cc1c(=O)n2C[C@H](O)CO)OCO3	50
O=C1c2cc3c(cc2-c2c1c1cc(F)c(F)cc1c(=O)n2C[C@H](O)CO)OCO3	50
O=C1c2cc3c(cc2-c2c1c1ccc(F)cc1c(=O)n2CCCn1ccnc1)OCO3	75
O=C1c2cc3c(cc2-c2c1c1ccc(F)cc1c(=O)n2C[C@H](O)[C@@H](O)[C@H](O)CO)OCO3	50
O=C1c2cc3c(cc2-c2c1c1ccc(F)cc1c(=O)n2CCCNCCO)OCO3	50

target: T2, Tyrosyl-DNA phosphodiesterase 2 (Homo sapiens, UniProt O95551); assay: Inhibition of recombinant human TDP2 using alpha32P-cordycepin-[…]-labeled 19-mer single-stranded oligonucleotide DNA containing 5'-phosphotyrosine (Y19) for 15 mins by PAGE assay; settings: not given
T2 sequence (O95551 whole entry): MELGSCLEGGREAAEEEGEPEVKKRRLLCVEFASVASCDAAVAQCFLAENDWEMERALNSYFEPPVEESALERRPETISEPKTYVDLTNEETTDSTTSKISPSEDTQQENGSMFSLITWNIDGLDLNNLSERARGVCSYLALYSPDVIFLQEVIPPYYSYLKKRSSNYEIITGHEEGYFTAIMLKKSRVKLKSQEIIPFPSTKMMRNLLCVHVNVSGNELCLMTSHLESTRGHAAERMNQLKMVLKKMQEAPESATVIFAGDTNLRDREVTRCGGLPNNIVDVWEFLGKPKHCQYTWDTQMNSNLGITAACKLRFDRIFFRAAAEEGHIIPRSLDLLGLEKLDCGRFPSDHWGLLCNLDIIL

Structure (SMILES)	IC50 [nM]
O=C1c2cc3c(cc2-c2c1c1ccc(F)cc1c(=O)n2CCCNCCO)OCO3	6300

tested on: not listed separately; assay: Cytotoxicity against human DU145 cells by MTT assay; type: functional; settings: DU-145; how it was run: as §1

Structure (SMILES)	GI50 [nM]
O=C1c2cc3c(cc2-c2c1c1ccc(Cl)cc1c(=O)n2C[C@H](O)CO)OCO3	32
O=C1c2cc3c(cc2-c2c1c1cc(F)c(F)cc1c(=O)n2CCCn1ccnc1)OCO3	< 10
O=C1c2cc3c(cc2-c2c1c1cc(Cl)c(Cl)cc1c(=O)n2C[C@H](O)CO)OCO3	< 10
O=C1c2cc3c(cc2-c2c1c1cc(F)c(F)cc1c(=O)n2C[C@H](O)CO)OCO3	41
O=C1c2cc3c(cc2-c2c1c1ccc(F)cc1c(=O)n2CCCn1ccnc1)OCO3	< 10
O=C1c2cc3c(cc2-c2c1c1ccc(F)cc1c(=O)n2C[C@H](O)[C@@H](O)[C@H](O)CO)OCO3	51
O=C1c2cc3c(cc2-c2c1c1ccc(F)cc1c(=O)n2CCCNCCO)OCO3	33

tested on: not listed separately; assay: Cytotoxicity against human UACC62 cells by MTT assay; type: functional; settings: UACC-62; how it was run: as §1

Structure (SMILES)	GI50 [nM]
O=C1c2cc3c(cc2-c2c1c1ccc(Cl)cc1c(=O)n2C[C@H](O)CO)OCO3	12
O=C1c2cc3c(cc2-c2c1c1cc(F)c(F)cc1c(=O)n2CCCn1ccnc1)OCO3	< 10
O=C1c2cc3c(cc2-c2c1c1cc(Cl)c(Cl)cc1c(=O)n2C[C@H](O)CO)OCO3	< 10
O=C1c2cc3c(cc2-c2c1c1cc(F)c(F)cc1c(=O)n2C[C@H](O)CO)OCO3	15
O=C1c2cc3c(cc2-c2c1c1ccc(F)cc1c(=O)n2CCCn1ccnc1)OCO3	< 10
O=C1c2cc3c(cc2-c2c1c1ccc(F)cc1c(=O)n2C[C@H](O)[C@@H](O)[C@H](O)CO)OCO3	25
O=C1c2cc3c(cc2-c2c1c1ccc(F)cc1c(=O)n2CCCNCCO)OCO3	28

tested on: MCF7; assay: Cytotoxicity against human MCF7 cells by MTT assay; type: functional; settings: not given; how it was run: as §1

Structure (SMILES)	GI50 [nM]
O=C1c2cc3c(cc2-c2c1c1ccc(Cl)cc1c(=O)n2C[C@H](O)CO)OCO3	< 10
O=C1c2cc3c(cc2-c2c1c1cc(F)c(F)cc1c(=O)n2CCCn1ccnc1)OCO3	< 10
O=C1c2cc3c(cc2-c2c1c1cc(Cl)c(Cl)cc1c(=O)n2C[C@H](O)CO)OCO3	< 10
O=C1c2cc3c(cc2-c2c1c1cc(F)c(F)cc1c(=O)n2C[C@H](O)CO)OCO3	< 10
O=C1c2cc3c(cc2-c2c1c1ccc(F)cc1c(=O)n2CCCn1ccnc1)OCO3	< 10
O=C1c2cc3c(cc2-c2c1c1ccc(F)cc1c(=O)n2C[C@H](O)[C@@H](O)[C@H](O)CO)OCO3	12
O=C1c2cc3c(cc2-c2c1c1ccc(F)cc1c(=O)n2CCCNCCO)OCO3	< 10

tested on: not listed separately; assay: Cytotoxicity against human HCT116 cells by MTT assay; type: functional; settings: HCT-116; how it was run: as §1

Structure (SMILES)	GI50 [nM]
O=C1c2cc3c(cc2-c2c1c1ccc(Cl)cc1c(=O)n2C[C@H](O)CO)OCO3	20
O=C1c2cc3c(cc2-c2c1c1cc(F)c(F)cc1c(=O)n2CCCn1ccnc1)OCO3	< 10
O=C1c2cc3c(cc2-c2c1c1cc(Cl)c(Cl)cc1c(=O)n2C[C@H](O)CO)OCO3	< 10
O=C1c2cc3c(cc2-c2c1c1cc(F)c(F)cc1c(=O)n2C[C@H](O)CO)OCO3	37
O=C1c2cc3c(cc2-c2c1c1ccc(F)cc1c(=O)n2CCCn1ccnc1)OCO3	< 10
O=C1c2cc3c(cc2-c2c1c1ccc(F)cc1c(=O)n2C[C@H](O)[C@@H](O)[C@H](O)CO)OCO3	35
O=C1c2cc3c(cc2-c2c1c1ccc(F)cc1c(=O)n2CCCNCCO)OCO3	19

tested on: not listed separately; assay: Cytotoxicity against human HOP62 cells by MTT assay; type: functional; settings: HOP-62; how it was run: as §1

Structure (SMILES)	GI50 [nM]
O=C1c2cc3c(cc2-c2c1c1ccc(Cl)cc1c(=O)n2C[C@H](O)CO)OCO3	22
O=C1c2cc3c(cc2-c2c1c1cc(F)c(F)cc1c(=O)n2CCCn1ccnc1)OCO3	< 10
O=C1c2cc3c(cc2-c2c1c1cc(Cl)c(Cl)cc1c(=O)n2C[C@H](O)CO)OCO3	< 10
O=C1c2cc3c(cc2-c2c1c1cc(F)c(F)cc1c(=O)n2C[C@H](O)CO)OCO3	22
O=C1c2cc3c(cc2-c2c1c1ccc(F)cc1c(=O)n2CCCn1ccnc1)OCO3	< 10
O=C1c2cc3c(cc2-c2c1c1ccc(F)cc1c(=O)n2C[C@H](O)[C@@H](O)[C@H](O)CO)OCO3	32
O=C1c2cc3c(cc2-c2c1c1ccc(F)cc1c(=O)n2CCCNCCO)OCO3	36

tested on: not listed separately; assay: Cytotoxicity against human SF539 cells by MTT assay; type: functional; settings: SF-539; how it was run: as §1

Structure (SMILES)	GI50 [nM]
O=C1c2cc3c(cc2-c2c1c1ccc(Cl)cc1c(=O)n2C[C@H](O)CO)OCO3	25
O=C1c2cc3c(cc2-c2c1c1cc(F)c(F)cc1c(=O)n2CCCn1ccnc1)OCO3	< 10
O=C1c2cc3c(cc2-c2c1c1cc(Cl)c(Cl)cc1c(=O)n2C[C@H](O)CO)OCO3	< 10
O=C1c2cc3c(cc2-c2c1c1cc(F)c(F)cc1c(=O)n2C[C@H](O)CO)OCO3	29
O=C1c2cc3c(cc2-c2c1c1ccc(F)cc1c(=O)n2CCCn1ccnc1)OCO3	< 10
O=C1c2cc3c(cc2-c2c1c1ccc(F)cc1c(=O)n2C[C@H](O)[C@@H](O)[C@H](O)CO)OCO3	29
O=C1c2cc3c(cc2-c2c1c1ccc(F)cc1c(=O)n2CCCNCCO)OCO3	41

tested on: SN12C; assay: Cytotoxicity against human SN12C cells by MTT assay; type: functional; settings: not given; how it was run: as §1

Structure (SMILES)	GI50 [nM]
O=C1c2cc3c(cc2-c2c1c1ccc(Cl)cc1c(=O)n2C[C@H](O)CO)OCO3	27
O=C1c2cc3c(cc2-c2c1c1cc(F)c(F)cc1c(=O)n2CCCn1ccnc1)OCO3	< 10
O=C1c2cc3c(cc2-c2c1c1cc(Cl)c(Cl)cc1c(=O)n2C[C@H](O)CO)OCO3	< 10
O=C1c2cc3c(cc2-c2c1c1cc(F)c(F)cc1c(=O)n2C[C@H](O)CO)OCO3	33
O=C1c2cc3c(cc2-c2c1c1ccc(F)cc1c(=O)n2CCCn1ccnc1)OCO3	< 10
O=C1c2cc3c(cc2-c2c1c1ccc(F)cc1c(=O)n2C[C@H](O)[C@@H](O)[C@H](O)CO)OCO3	79
O=C1c2cc3c(cc2-c2c1c1ccc(F)cc1c(=O)n2CCCNCCO)OCO3	107
